Source: ChEMBL document CHEMBL2086267, “Discovery of N6-phenyl-1H-pyrazolo[3,4-d]pyrimidine-3,6-diamine derivatives as novel CK1 inhibitors using common-feature pharmacophore model based virtual screening and hit-to-lead optimization” (Eur J Med Chem, 2012)
pIC50: −log10 of the molar value. Blank lines part the entries; values can stand above or below the molecule they belong to.

Experiments:
[1] = target: T1, Casein kinase I isoform alpha (Homo sapiens, UniProt P48729); assay: Inhibition of CK1 using KRRRALS(p)VASLPGL as substrate after 40 mins by scintillation counter
Target sequence in this assay (P48729 whole entry, canonical isoform): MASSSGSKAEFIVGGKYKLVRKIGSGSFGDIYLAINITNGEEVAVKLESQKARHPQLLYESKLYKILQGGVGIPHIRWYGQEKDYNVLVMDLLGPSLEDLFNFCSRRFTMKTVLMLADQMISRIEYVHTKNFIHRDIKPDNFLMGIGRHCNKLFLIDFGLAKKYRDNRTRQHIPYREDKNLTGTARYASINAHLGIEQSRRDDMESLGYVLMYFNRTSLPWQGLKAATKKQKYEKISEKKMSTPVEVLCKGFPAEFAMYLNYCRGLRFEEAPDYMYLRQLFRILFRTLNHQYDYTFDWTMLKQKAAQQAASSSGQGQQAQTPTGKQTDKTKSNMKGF

[2] = target: Vascular endothelial growth factor receptor 2 (Homo sapiens) (UniProt P35968); assay: Inhibition of KDR at 10 uM
Procedure, shortened: (§1)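 Kinase inhibition was tested through a commercial kinase profiling service. Each assay was run twice and mean activity calculated.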

[3] = target: Hepatocyte growth factor receptor (Homo sapiens) (UniProt P08581); assay: Inhibition of Met at 10 uM; procedure, shortened: as §1
[4] = target: Glycogen synthase kinase-3 alpha (Homo sapiens) (UniProt P49840); assay: Inhibition of GSK3alpha at 10 uM; procedure, shortened: as §1
[5] = target: Receptor-type tyrosine-protein kinase FLT3 (Homo sapiens) (UniProt P36888); assay: Inhibition of Flt3 at 10 uM; procedure, shortened: as §1
[6] = target: Tyrosine-protein kinase receptor UFO (Homo sapiens) (UniProt P30530); assay: Inhibition of Axl at 10 uM; procedure, shortened: as §1
[7] = target: Epidermal growth factor receptor (Homo sapiens) (UniProt P00533); assay: Inhibition of EGFR at 10 uM; procedure, shortened: as §1
[8] = target: Serine/threonine-protein kinase PLK1 (Homo sapiens) (UniProt P53350); assay: Inhibition of Plk1 at 10 uM; procedure, shortened: as §1
[9] = target: Fibroblast growth factor receptor 2 (Homo sapiens) (UniProt P21802); assay: Inhibition of FGFR2 at 10 uM; procedure, shortened: as §1
[10] = target: Serine/threonine-protein kinase mTOR (Homo sapiens) (UniProt P42345); assay: Inhibition of mTOR at 10 uM; procedure, shortened: as §1
[11] = target: Cyclin-dependent kinase 1 (Homo sapiens) (UniProt P06493); assay: Inhibition of CDK1 at 10 uM; procedure, shortened: as §1
[12] = target: Platelet-derived growth factor receptor alpha (Homo sapiens) (UniProt P16234); assay: Inhibition of PDGFRalpha at 10 uM; procedure, shortened: as §1
[13] = target: ALK tyrosine kinase receptor (Homo sapiens) (UniProt Q9UM73); assay: Inhibition of ALK at 10 uM; procedure, shortened: as §1
[14] = target: T1, Casein kinase I isoform alpha; assay: Inhibition of CK1 using KRRRALS(p)VASLPGL as substrate at 10 uM after 40 mins by scintillation counter
Procedure, shortened: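 Radiometric CK1 assay with substrate KRRRALS(p)VASLPGL and [γ-³³P]ATP plus 10 mM Mg acetate, in 20 mM MOPS, 1 mM EDTA, 0.01% Brij-35 and 5% glycerol. Reactions were spotted onto P30 filtermat, washed three times for 5 min in 75 mM phosphoric acid and once in methanol, dried, then scintillation counted. Run twice; mean activity reported.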
Target sequence in this assay (P48729 2-337 limits assumed): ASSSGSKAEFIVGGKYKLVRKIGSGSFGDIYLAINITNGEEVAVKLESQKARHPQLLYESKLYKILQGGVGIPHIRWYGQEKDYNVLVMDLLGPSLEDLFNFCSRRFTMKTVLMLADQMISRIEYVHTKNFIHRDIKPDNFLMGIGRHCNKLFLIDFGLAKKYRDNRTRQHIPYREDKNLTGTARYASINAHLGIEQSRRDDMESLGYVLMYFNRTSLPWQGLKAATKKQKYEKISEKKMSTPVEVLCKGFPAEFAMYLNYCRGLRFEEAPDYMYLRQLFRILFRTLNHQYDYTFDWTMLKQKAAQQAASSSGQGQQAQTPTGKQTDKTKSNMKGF

Cyclin-dependent kinase 1 (Homo sapiens), sequence (P06493 whole entry, looked up): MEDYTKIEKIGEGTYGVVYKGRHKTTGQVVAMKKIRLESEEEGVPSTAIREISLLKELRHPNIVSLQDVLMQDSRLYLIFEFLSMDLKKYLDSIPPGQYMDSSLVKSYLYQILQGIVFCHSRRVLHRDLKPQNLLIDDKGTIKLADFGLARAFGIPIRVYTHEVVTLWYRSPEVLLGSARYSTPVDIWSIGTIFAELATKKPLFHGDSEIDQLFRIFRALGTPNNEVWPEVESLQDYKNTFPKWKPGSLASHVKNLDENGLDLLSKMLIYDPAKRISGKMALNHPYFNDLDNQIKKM
Epidermal growth factor receptor (Homo sapiens), sequence (P00533 whole entry): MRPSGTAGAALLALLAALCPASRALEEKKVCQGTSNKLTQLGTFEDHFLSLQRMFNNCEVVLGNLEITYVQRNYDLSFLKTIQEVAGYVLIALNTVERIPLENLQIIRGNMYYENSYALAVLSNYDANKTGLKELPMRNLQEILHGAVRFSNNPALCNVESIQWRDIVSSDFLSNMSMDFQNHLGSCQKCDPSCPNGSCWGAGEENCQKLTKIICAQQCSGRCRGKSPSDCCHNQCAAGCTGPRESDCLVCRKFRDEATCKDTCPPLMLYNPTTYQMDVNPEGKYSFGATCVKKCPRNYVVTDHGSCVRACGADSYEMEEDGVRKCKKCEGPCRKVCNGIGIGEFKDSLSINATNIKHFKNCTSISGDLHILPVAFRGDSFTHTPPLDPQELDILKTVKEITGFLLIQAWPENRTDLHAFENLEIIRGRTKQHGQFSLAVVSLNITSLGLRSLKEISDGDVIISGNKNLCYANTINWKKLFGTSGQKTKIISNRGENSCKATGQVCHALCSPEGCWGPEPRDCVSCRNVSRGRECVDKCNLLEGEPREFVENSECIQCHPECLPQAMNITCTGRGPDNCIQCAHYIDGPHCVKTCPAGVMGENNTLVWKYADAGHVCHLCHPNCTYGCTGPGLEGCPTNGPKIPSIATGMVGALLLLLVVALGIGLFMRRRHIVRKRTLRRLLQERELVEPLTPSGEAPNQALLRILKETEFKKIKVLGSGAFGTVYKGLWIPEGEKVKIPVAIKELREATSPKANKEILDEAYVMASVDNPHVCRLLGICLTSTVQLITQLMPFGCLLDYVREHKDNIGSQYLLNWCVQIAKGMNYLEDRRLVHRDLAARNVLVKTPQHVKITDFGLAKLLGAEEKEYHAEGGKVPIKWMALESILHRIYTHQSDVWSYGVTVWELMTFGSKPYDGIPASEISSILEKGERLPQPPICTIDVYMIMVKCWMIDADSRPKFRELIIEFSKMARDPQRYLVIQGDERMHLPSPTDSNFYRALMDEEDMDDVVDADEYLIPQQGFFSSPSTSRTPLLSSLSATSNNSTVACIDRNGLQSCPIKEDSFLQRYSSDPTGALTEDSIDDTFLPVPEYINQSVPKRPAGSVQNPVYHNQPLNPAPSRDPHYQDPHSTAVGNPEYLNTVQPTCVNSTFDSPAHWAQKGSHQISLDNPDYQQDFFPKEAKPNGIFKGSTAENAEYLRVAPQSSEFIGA
Glycogen synthase kinase-3 alpha (Homo sapiens), sequence (P49840 2-483 limits assumed): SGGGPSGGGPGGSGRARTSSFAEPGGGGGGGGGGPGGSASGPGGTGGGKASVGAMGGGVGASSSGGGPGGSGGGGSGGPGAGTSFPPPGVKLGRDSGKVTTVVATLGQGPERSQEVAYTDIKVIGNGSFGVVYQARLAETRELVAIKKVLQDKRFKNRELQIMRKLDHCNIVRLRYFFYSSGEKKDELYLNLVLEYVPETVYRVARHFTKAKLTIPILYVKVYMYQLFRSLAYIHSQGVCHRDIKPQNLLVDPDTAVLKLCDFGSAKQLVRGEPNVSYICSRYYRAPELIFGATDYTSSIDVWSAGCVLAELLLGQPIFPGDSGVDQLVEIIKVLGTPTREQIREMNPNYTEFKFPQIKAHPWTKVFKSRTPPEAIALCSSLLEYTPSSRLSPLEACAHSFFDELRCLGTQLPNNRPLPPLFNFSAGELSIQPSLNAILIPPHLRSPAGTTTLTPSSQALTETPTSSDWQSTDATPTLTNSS
Serine/threonine-protein kinase PLK1 (Homo sapiens), sequence (P53350 whole entry): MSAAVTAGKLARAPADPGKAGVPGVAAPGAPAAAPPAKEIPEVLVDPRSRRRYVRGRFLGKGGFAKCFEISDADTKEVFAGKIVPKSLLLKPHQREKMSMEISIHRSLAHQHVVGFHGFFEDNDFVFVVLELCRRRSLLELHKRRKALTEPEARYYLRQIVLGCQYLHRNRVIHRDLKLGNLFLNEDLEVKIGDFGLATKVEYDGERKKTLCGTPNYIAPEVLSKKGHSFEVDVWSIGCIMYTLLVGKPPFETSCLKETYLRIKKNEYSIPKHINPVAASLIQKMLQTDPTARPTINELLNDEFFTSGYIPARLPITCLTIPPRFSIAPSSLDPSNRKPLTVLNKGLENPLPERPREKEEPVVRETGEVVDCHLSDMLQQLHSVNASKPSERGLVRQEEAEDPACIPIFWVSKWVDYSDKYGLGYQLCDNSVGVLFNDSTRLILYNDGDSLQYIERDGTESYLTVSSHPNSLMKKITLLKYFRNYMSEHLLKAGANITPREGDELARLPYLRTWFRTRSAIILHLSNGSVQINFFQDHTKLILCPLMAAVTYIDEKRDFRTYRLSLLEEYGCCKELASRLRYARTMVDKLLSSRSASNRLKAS
Tyrosine-protein kinase receptor UFO (Homo sapiens), sequence (P30530 whole entry): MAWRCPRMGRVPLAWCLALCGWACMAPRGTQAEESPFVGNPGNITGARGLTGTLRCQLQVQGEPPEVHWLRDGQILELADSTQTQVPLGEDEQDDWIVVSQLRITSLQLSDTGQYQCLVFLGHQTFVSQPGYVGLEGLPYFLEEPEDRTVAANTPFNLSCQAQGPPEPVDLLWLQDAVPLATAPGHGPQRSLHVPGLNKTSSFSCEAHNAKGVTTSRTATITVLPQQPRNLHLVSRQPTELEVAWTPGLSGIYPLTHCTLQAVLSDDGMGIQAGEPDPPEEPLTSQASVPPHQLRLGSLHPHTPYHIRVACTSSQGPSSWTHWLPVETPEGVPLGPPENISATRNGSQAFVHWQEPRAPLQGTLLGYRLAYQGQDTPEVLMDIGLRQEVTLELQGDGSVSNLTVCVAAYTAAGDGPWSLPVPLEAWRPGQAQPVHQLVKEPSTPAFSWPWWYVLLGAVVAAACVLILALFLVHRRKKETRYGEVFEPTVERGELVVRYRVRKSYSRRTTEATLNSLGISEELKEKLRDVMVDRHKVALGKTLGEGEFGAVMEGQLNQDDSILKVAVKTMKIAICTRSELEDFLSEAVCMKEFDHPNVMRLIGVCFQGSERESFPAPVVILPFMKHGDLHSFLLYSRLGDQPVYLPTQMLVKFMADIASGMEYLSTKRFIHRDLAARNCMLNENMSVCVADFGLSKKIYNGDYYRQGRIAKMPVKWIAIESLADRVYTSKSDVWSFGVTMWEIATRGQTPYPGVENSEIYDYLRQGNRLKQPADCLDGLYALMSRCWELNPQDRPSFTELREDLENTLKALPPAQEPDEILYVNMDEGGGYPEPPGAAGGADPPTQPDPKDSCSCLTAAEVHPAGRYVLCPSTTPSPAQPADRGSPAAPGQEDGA
Fibroblast growth factor receptor 2 (Homo sapiens), sequence (P21802 22-821 limits assumed): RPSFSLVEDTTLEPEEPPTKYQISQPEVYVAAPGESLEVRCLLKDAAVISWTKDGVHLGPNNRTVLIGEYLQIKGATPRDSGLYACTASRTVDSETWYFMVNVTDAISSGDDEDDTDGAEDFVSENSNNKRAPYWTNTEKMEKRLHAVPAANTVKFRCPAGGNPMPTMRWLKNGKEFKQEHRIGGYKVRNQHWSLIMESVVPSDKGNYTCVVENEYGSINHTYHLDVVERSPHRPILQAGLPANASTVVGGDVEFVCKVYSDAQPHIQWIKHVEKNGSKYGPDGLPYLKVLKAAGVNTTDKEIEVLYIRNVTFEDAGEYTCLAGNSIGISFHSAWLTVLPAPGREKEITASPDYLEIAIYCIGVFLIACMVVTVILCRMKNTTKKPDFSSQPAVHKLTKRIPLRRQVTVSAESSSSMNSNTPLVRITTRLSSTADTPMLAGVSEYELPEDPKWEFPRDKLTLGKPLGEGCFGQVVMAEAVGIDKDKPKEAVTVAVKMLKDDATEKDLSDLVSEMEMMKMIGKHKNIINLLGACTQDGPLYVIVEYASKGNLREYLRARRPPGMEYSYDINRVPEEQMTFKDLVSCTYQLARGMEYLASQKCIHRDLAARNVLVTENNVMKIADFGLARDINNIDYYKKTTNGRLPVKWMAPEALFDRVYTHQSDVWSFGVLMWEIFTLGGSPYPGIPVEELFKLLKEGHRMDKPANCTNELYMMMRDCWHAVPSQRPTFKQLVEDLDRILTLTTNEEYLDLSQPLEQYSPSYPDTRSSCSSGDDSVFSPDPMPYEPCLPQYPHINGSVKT

Compound: C[C@@H](NC(=O)Nc1ccc(Nc2ncc3c(N)n[nH]c3n2)cc1)c1ccccc1
pIC50 [1]: < 5.00

Compound: CC[C@H](CO)Nc1nc(Nc2cccc(-c3ccccn3)c2)c2ncn(C(C)C)c2n1
pIC50 [1]: 7.85

Compound: C[C@@H](NC(=O)Nc1cccc(Nc2ncc3c(N)[nH]nc3n2)c1)c1ccccc1
pIC50 [1]: 5.61

Compound: COc1cc(OC)c(C=C2C(O)=Nc3ccccc32)c(OC)c1 [IC261]
pIC50 [1]: 6.00

Compound: NCCNS(=O)(=O)c1ccc(Cl)c2ccncc12
pIC50 [1]: 5.00

Compound: CC(C)(C)c1cc(NC(=O)Nc2cccc(Nc3ncc4c(N)n[nH]c4n3)c2)n[nH]1
pIC50 [1]: 6.85

The remaining lines, values ahead:

pIC50 [1]: < 5.00
Compound: Nc1n[nH]c2nc(Nc3ccc(NC(=O)Nc4ccc(F)c(Cl)c4)cc3)ncc12

pIC50 [1]: 7.11
Compound: Nc1[nH]nc2nc(Nc3cccc(NC(=O)Nc4ccc(F)c(Cl)c4)c3)ncc12

inhibition [2]: 96% | inhibition [3]: 99% | inhibition [4]: 34% | inhibition [5]: 90% | inhibition [6]: 46% | inhibition [7]: 92% | inhibition [8]: 0% | inhibition [9]: 35% | inhibition [10]: 0% | inhibition [11]: 42% | inhibition [12]: 82% | inhibition [13]: 26% | inhibition [14]: 100%
Compound: Nc1n[nH]c2nc(Nc3cccc(NC(=O)Nc4ccc(F)c(Cl)c4)c3)ncc12
